Measurements as given in ChEMBL document CHEMBL3352362, “Discovery of a novel, first-in-class, orally bioavailable azaindole inhibitor (VX-787) of influenza PB2” (J Med Chem, 2014).
pEC50, pKd: −log10 of the molar value.

Tests used:
[1] = molecular target: Polymerase basic protein 2 (Influenza A virus (strain A/Puerto Rico/8/1934 H1N1), UniProt P03428); test: Binding affinity to influenza A virus (A/Puerto Rico/8/1934(H1N1)) PB2 by competition binding fluorescence polarization (FP) assay
In short: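 Fluorescence polarization competition binding assay measuring affinity for the cap-binding domain of the PB2 subunit.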

Influenza A virus [2] = test: Antiviral activity against Influenza A virus (A/Puerto Rico/8/1934(H1N1)) infected in cells assessed as reduction in multiplication of virus-specific RNA molecules using branched-chain DNA; assay type: functional
In short: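 Viral RNA replication in infected cells quantified by the bDNA QuantiGene method with strand-specific probes for positive- or negative-strand RNA. EC90 is the compound concentration giving viral RNA levels equal to 10% of control wells.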

Influenza A virus [3] = test: Antiviral activity against Influenza A virus (A/Puerto Rico/8/1934(H1N1)) infected in MDCK cells assessed as cell protection after 72 hrs by cytopathic effect assay; assay type: functional, organism-based
In short: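 MDCK cells incubated with test compound and influenza A virus for 72 h (3-day CPE format). Cell viability read by an ATP end point. EC50 is the concentration giving 50% cell protection; mean of N = 3 or greater.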

Sequence of Polymerase basic protein 2 (P03428 whole entry, the tested form may be a part): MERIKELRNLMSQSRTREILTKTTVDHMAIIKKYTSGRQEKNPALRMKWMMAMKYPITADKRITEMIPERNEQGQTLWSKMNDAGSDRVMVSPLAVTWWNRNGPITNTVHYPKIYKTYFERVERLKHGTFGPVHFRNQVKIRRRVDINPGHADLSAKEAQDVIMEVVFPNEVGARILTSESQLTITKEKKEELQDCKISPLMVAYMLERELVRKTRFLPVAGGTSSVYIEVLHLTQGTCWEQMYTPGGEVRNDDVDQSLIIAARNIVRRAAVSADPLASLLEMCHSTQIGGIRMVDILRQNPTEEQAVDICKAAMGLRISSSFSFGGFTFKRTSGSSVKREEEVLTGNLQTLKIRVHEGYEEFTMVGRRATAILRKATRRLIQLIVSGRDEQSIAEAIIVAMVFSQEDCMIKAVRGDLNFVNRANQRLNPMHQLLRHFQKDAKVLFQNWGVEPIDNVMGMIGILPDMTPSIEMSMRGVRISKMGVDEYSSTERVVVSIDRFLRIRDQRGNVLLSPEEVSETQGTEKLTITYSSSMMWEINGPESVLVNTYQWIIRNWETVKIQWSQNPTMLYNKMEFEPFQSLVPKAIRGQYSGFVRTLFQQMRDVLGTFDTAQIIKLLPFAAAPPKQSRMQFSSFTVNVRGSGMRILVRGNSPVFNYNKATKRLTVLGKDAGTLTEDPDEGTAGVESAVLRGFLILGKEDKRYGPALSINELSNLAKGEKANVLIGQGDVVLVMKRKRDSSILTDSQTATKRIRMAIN

Row | SMILES | pKd [1] | EC90 (Influenza A virus [2]) [nM] | pEC50 (Influenza A virus [3])
1 | C[C@]1(C(=O)O)CCCC[C@@H]1Nc1nc(-c2c[nH]c3ncc(F)cc23)ncc1F | > 8.70 | 140 | 7.74
2 | COc1cnc2[nH]cc(-c3ncc(F)c(N[C@H]4CCC[C@@H](NC(=O)N5CCOCC5)C4)n3)c2c1 |  | 170 | 7.02
3 | CC(=O)N[C@@H]1CCC[C@H](Nc2nc(-c3c[nH]c4ncc(Cl)cc34)ncc2F)C1 | 7.15 | 25 | 7.44
4 | COCC(=O)N[C@@H]1CCC[C@H](Nc2nc(-c3c[nH]c4ncc(Cl)cc34)ncc2F)C1 | 7.15 | 20 | 7.36
5 | Fc1cnc(-c2c[nH]c3ncc(Cl)cc23)nc1NC1CCCNC1 (centres undefined) |  |  | 5.73
6 | CC(=O)c1cnc2[nH]cc(-c3ncc(F)c(N[C@H]4CCC[C@@H](NC(=O)N5CCOCC5)C4)n3)c2c1 |  | > 3000 | < 5.00
7 | Cn1cncc1C(=O)N[C@@H]1CCC[C@H](Nc2nc(-c3c[nH]c4ncc(Cl)cc34)ncc2F)C1 | 7.70 | 3 | 8.70
8 | CN(C)c1cnc2[nH]cc(-c3ncc(F)c(N[C@H]4CCC[C@@H](NC(=O)N5CCOCC5)C4)n3)c2c1 |  | > 3000 | 5.90
9 | CN(C)C(=O)N[C@@H]1CCC[C@H](Nc2nc(-c3c[nH]c4ncc(F)cc34)ncc2F)C1 | 6.40 | 6 | 8.70
10 | COCC[C@]1(C(=O)O)CCCC[C@@H]1Nc1nc(-c2c[nH]c3ncc(Cl)cc23)ncc1F (racemic) | 8.05 | 90 | 7.74
11 | O=C(NC1CCOCC1)N[C@@H]1CCC[C@H](Nc2nc(-c3c[nH]c4ncc(F)cc34)ncc2F)C1 | 6.40 | 160 | 7.22
12 | CCc1cnc2[nH]cc(-c3ncc(F)c(N[C@H]4CCC[C@@H](NC(=O)N5CCOCC5)C4)n3)c2c1 |  | 260 | 7.60
13 | CC(O)C(=O)N[C@@H]1CCC[C@H](Nc2nc(-c3c[nH]c4ncc(Cl)cc34)ncc2F)C1 (some centres undefined) | 6.40 | 240 | 7.07
14 | O=C(O)[C@H]1[C@@H]2CC[C@@H](C2)[C@@H]1Nc1nc(-c2c[nH]c3ncc(Cl)cc23)ncc1F (racemic) | > 8.70 | 21 | 8.10
15 | N[C@H]1CCCC[C@@H]1Nc1nc(-c2c[nH]c3ncc(Cl)cc23)ncc1F | 7.05 | 2480 | 6.21
16 | Fc1cnc(-c2c[nH]c3ncc(Cl)cc23)nc1NC1CCCC1 | 6.15 | > 10000 | < 4.70
17 | CC(=O)N[C@H]1CCCC[C@@H]1Nc1nc(-c2c[nH]c3ncc(Cl)cc23)ncc1F | 7.00 | 1460 | 7.36
18 | COCC(=O)N[C@@H]1CCC[C@H](Nc2nc(-c3c[nH]c4ncc(F)cc34)ncc2F)C1 | 6.70 | 90 | 7.35
19 | O=C(CN1CCOCC1)N[C@@H]1CCC[C@H](Nc2nc(-c3c[nH]c4ncc(Cl)cc34)ncc2F)C1 | 6.70 | 380 | 7.00
20 | O=C(O)[C@H]1[C@H]2CC[C@H](C2)[C@@H]1Nc1nc(-c2c[nH]c3ncc(Cl)cc23)ncc1F (racemic) | > 8.70 | 6 | > 8.70
21 | N[C@@H]1CCCC[C@H]1Nc1nc(-c2c[nH]c3ncc(Cl)cc23)ncc1F | 5.31 |  | < 4.70
22 | C[C@H](Nc1nc(-c2c[nH]c3ncc(Cl)cc23)ncc1F)C(=O)N(C)C | 7.00 | 1130 | 6.29
23 | Fc1cnc(-c2c[nH]c3ncc(Cl)cc23)nc1NC1CCCCC1 | 6.52 | 2370 | 5.79
24 | O=C(N[C@@H]1CCC[C@H](Nc2nc(-c3c[nH]c4ncccc34)ncc2F)C1)N1CCOCC1 |  | 200 | 7.01
25 | CC(=O)N1CCC[C@H](CNc2nc(-c3c[nH]c4ncc(Cl)cc34)ncc2F)C1 | 6.52 | 540 | 6.40
26 | NC(=O)[C@H]1CCCC[C@@H]1Nc1nc(-c2c[nH]c3ncc(Cl)cc23)ncc1F (racemic) | 7.52 | 3130 | 
